One series deals with MGC-803. In words: Cytotoxicity against human MGC803 cells after 48 hrs by MTT assay. The class given is functional, cell-based. Particulars: MGC-803, 48 h. The gist of the method: (§1)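 Cells grown overnight in DMEM + 10% FBS at 37 °C under 5% CO2, then given a range of compound concentrations for 48 h. MTT added for about 4 h, medium replaced by DMSO, absorbance read at 570/630 nm. IC50 reported as mean ± SD of five independent experiments.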
(In general: Tetrazolium assays rely on reduction of a dye to a coloured formazan, in cell work by metabolically active cells.)

Series [1] in a line: Cytotoxicity against human SPCA2 cells after 48 hrs by MTT assay. The class given is functional, cell-based. Particulars: SPCA2, 48 h. A digest of the protocol:
as §1

Series [2] has as its system NCI-H460. In words: Cytotoxicity against human NCI-H460 cells after 48 hrs by MTT assay. The class given is functional, cell-based. Particulars: NCI-H460, 48 h. A digest of the protocol: as §1
The next series has as its system A549. In words: Cytotoxicity against human A549 cells after 48 hrs by MTT assay. The class given is functional, cell-based. The conditions noted are these: A549, 48 h. The gist of the method:
as §1

The next series has as its system T-24. Briefly: Cytotoxicity against human T24 cells after 48 hrs by MTT assay. The class given is functional, cell-based. Particulars: T-24, 48 h. The gist of the method: as §1
The subject of the next series is L02. In words: Cytotoxicity against human HL7702 cells after 48 hrs by MTT assay. The conditions noted are these: L02, 48 h. The class given is cell-based. The gist of the method: as §1
The nature of series [3]: Inhibition of TNFalpha-induced NF-kB (unknown origin) activation expressed in human NCI-H460 cells after 7 hrs by luciferase reporter gene assay. It is filed as cell-based. Particulars: NCI-H460, 7 h. The gist of the method: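 NCI-H460 cells transiently co-transfected with pNF-κB-Luc reporter and pSV-β-galactosidase internal control by lipofectamine. Medium changed after 6 h, then 6 h further culture. TNF-α (15 ng ml–1) plus compound given together for 7 h. Luciferase ratio to TNF-α-only cells, corrected for non-TNF background and viability. IC50 from sigmoidal variable-slope fit.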
In general terms: In a reporter assay the amount or activity of a reporter protein is the signal.

In series [4] the test system is NCI-H460. In words: Cytotoxicity against human NCI-H460 cells harboring pNF-kB-Luc assessed as reduction in cell viability after 7 hrs by MTT assay relative to control. The conditions noted are these: nci-h460, 7 h. More on the design: concentration or dose not given beside the values.

Some results are limits rather than exact numbers.

One may read the IC50 as the concentration at which inhibition is half-maximal.

Turning to `COc1cc(NC(=O)[C@]23CC[C@@H](C)[C@H](C)[C@H]2C2=CC[C@@H]4[C@@]5(C)CC[C@H](OC(C)=O)C(C)(C)[C@@H]5CC[C@@]4(C)[C@]2(C)CC3)cc(OC)c1OC`, the IC50 with MGC-803 is 37.2 µM; in series [1], 28.7 µM; with NCI-H460 [2], 21.1 µM; in the series with A549, 36.5 µM; with T-24 it was 30.5 µM; with L02, greater than 50 µM. Besides, in series [3], the IC50 is 14.8 µM. The Activity with NCI-H460 [4] was less than 5%.
`Cc1ccc(NC(=O)[C@]23CC[C@@H](C)[C@H](C)[C@H]2C2=CC[C@@H]4[C@@]5(C)CCC(=O)C(C)(C)[C@@H]5CC[C@@]4(C)[C@]2(C)CC3)cc1C`: the IC50 in the series on MGC-803 was 21.4 µM; in series [1] it was 22.5 µM; in the series with NCI-H460 [2], 19.4 µM; in the series on A549, 20.9 µM; with T-24, 24.6 µM; with L02, greater than 50 µM. In series [3], this compound gave an IC50 of 15.2 µM. The Activity in the series with NCI-H460 [4] is less than 5%.
As for `CC(=O)O[C@H]1CC[C@]2(C)[C@H]3CC=C4[C@@H]5[C@@H](C)[C@H](C)CC[C@]5(C(=O)Nc5cccc(C)c5)CC[C@@]4(C)[C@]3(C)CC[C@H]2C1(C)C`, the IC50 (in the series on MGC-803; in series [1]; in the series on NCI-H460 [2]; in the series with A549; with T-24; in the series on L02) was greater than 50 µM throughout.
As to `Cc1cccc(NC(=O)[C@]23CC[C@@H](C)[C@H](C)[C@H]2C2=CC[C@@H]4[C@@]5(C)CCC(=O)C(C)(C)[C@@H]5CC[C@@]4(C)[C@]2(C)CC3)c1`, the IC50 (in the series with MGC-803; in series [1]; in the series on NCI-H460 [2]; with A549; in the series with T-24; in the series on L02) was greater than 50 µM each time.
On to `COc1cccc(NC(=O)COC(=O)[C@]23CC[C@@H](C)[C@H](C)[C@H]2C2=CC[C@@H]4[C@@]5(C)CCC(=O)C(C)(C)[C@@H]5CC[C@@]4(C)[C@]2(C)CC3)c1`, for which the IC50 (with MGC-803; in series [1]; in the series with NCI-H460 [2]; with A549; with T-24; in the series with L02) was greater than 50 µM in each case.
On to `COc1cccc(NC(=O)[C@]23CC[C@@H](C)[C@H](C)[C@H]2C2=CC[C@@H]4[C@@]5(C)CC[C@H](OC(C)=O)C(C)(C)[C@@H]5CC[C@@]4(C)[C@]2(C)CC3)c1`, for which the IC50 (in the series on MGC-803; in series [1]; in the series with NCI-H460 [2]; in the series on A549; in the series with T-24; in the series with L02) was greater than 50 µM each time.
`Cc1cccc(NC(=O)COC(=O)[C@]23CC[C@@H](C)[C@H](C)[C@H]2C2=CC[C@@H]4[C@@]5(C)CCC(=O)C(C)(C)[C@@H]5CC[C@@]4(C)[C@]2(C)CC3)c1`: the IC50 (in the series on MGC-803; in series [1]; in the series on NCI-H460 [2]; in the series on A549; in the series with T-24; in the series on L02) was greater than 50 µM in each case.
On to `C[C@H]1[C@H](C)CC[C@]2(C(=O)O)CC[C@]3(C)C(=CC[C@@H]4[C@@]5(C)CC[C@H](O)C(C)(C)[C@@H]5CC[C@]43C)[C@H]12` [URSOLIC ACID], for which the IC50 in the series on MGC-803 is 27.6 µM; in series [1], 30.2 µM; in the series on NCI-H460 [2] it was 32.2 µM; in the series on L02 it was greater than 50 µM; in series [3] it was greater than 20 µM. Moreover, in the series on NCI-H460 [4], the Activity is recorded as less than 5%.
Take `CC[C@@]1(O)C(=O)OCc2c1cc1n(c2=O)Cc2cc3cc(O)ccc3nc2-1` [HYDROXYCAMPTOTHECIN]: the IC50 in series [1] was determined as 12.6 µM; with NCI-H460 [2], 16.6 µM; in the series on A549 it was 2.75 µM; with L02, 12.8 µM.

The values above are taken from ChEMBL document CHEMBL4261518, “Side chain-functionalized aniline-derived ursolic acid derivatives as multidrug resistance reversers that block the nuclear factor-kappa B (NF-κB) pathway and cell proliferation” (Medchemcomm, 2017).
